Measured values from different studies.
Protocols differ between the studies behind these lines.
Target: Ephrin type-A receptor 8 (EPHA8, Homo sapiens, UniProt P29322)
Sequence (P29322 28-1005, as in one of the studies): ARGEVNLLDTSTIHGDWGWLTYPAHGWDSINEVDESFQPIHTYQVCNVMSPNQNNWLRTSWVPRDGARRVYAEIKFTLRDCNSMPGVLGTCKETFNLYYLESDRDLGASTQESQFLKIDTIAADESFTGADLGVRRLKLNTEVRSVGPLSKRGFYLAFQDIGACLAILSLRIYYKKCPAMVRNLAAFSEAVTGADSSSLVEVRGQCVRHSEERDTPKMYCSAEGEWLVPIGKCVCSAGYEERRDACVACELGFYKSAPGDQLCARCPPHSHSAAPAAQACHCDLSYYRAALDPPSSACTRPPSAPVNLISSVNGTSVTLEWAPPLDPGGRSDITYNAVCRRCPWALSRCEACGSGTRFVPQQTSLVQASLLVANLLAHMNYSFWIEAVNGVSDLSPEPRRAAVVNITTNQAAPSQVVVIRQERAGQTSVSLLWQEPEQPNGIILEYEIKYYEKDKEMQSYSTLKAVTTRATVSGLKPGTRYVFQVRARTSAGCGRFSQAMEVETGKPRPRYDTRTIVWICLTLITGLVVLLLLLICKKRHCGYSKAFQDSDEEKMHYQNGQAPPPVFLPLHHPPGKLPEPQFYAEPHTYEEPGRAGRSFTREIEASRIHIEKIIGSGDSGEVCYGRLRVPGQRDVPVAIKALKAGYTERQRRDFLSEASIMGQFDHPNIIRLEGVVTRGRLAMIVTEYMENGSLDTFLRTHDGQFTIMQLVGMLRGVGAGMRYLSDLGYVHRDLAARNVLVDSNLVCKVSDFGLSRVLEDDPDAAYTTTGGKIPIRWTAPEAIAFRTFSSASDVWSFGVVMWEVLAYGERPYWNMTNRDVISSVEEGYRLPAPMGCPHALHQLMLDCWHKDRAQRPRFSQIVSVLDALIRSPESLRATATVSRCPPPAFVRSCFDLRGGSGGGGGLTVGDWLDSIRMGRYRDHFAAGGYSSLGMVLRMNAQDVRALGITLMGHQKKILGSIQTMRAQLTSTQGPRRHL

| SMILES | assay | setting | measurement | value |
| --- | --- | --- | --- | --- |
| CCN(CC)c1ccc(C2=NNC(=O)CC2C)cc1[N+](=O)[O-] (stereo not drawn) | enzyme activity, inhibitor | 10 µM | remaining activity | 115% |
| COc1cc(-c2cc(-c3ccc(N4CCNCC4)cc3)cnc2C)cc(OC)c1OC | enzyme activity, inhibitor | 0.1 µM | inhibition | 3% |
| COc1cc2ncnc(Nc3ccc(Oc4ccccc4)c(C)c3C)c2cc1OC | enzyme activity, inhibitor | 1 µM | inhibition | 6% |
| Cc1ccc(Nc2nccc(N(C)c3ccc4c(C)n(C)nc4c3)n2)cc1S(N)(=O)=O | enzyme activity, inhibitor | 0.3 µM | inhibition | 17% |
| O=C(Nc1cnn(-c2csc(C(=O)NC3COC3)c2)c1)Nc1c(F)cccc1Cl | enzyme activity, inhibitor | 5 µM | remaining activity | 93.8% |
| Nc1ncnc2occ(-c3ccc(NC(=O)Nc4cc(C(F)(F)F)ccc4F)cc3)c12 | cell-free assay | 20 µM | remaining signal | 0% |
| N#CCCc1ccc2c(c1)-c1[nH]c3ccc([N+](=O)[O-])cc3c1CC(=O)N2 | cell-free assay | 0.5 µM | remaining signal | 105% |
| C[C@@]1(Cc2ccc(C#N)cc2)C(=O)N(c2cc(Cl)cc(Cl)c2)c2ncc(C(=O)NC3(c4nc(C5CCC5)no4)CC3)n21 | cell-free assay, competition with immobilised ligand | 1 µM | remaining binding | 100% |
| CNC(=O)c1cc2c(Oc3ccc(NC(=O)C4(C(=O)Nc5ccc(F)cc5)CC4)cc3)ccnc2cc1OC | enzyme activity, inhibitor, radiometric | 1 µM | inhibition | 102% |
| CCCOc1ccc([C@H]2[C@H](C(=O)O)[C@@H](c3ccc4c(c3)OCO4)CN2CC(=O)Nc2c(CC)cccc2CC)cc1 | cell-free assay, competition with immobilised ligand | 1 µM | remaining binding | 98% |
| Cc1ccc(C(=O)Nc2ccc(CN3CCN(C)CC3)c(C(F)(F)F)c2)cc1C#Cc1cnc2cccnn12 | cell-free assay | 23.5 nM | remaining signal | 0.9% |
| O=C(NCc1ncc(C(F)(F)F)cc1Cl)c1ccc2c(c1)C1(CCS(=O)(=O)CC1)[C@@H](C1CC1)N2S(=O)(=O)c1ccc(F)cc1 | cell-free assay, competition with immobilised ligand | 1 µM | remaining binding | 100% |
| Cc1sc(C(=O)NC2COC2)cc1-n1cc(NC(=O)Nc2c(F)cccc2Cl)cn1 | enzyme activity, inhibitor | 10 µM | remaining activity | 91.7% |
| Cc1cnc(NC2CCOCC2)nc1-n1cnc(C(=O)NC(CN)c2cc(F)cc(Cl)c2)c1 (stereo not drawn) | enzyme activity, inhibitor, radiometric | 1 µM | remaining activity | 95% |
| O=C(O)c1cc(-c2ccc(C3CCNCC3)cc2)c2ccc(-c3ccc(C(F)(F)F)cc3)cc2c1 | cell-free assay, competition with immobilised ligand | 1 µM | remaining binding | 100% |
| Clc1ccc(Nc2nnc(Cc3ccncc3)c3ccccc23)cc1 | cell-free assay | 0.5 µM | remaining signal | 100% |
| CNC(=O)c1cc(Oc2ccc(NC(=O)Nc3ccc(Cl)c(C(F)(F)F)c3)cc2)ccn1 | enzyme activity, inhibitor | 10 µM | inhibition | 89% |
| c1ccc(N2CCN(Cc3nc4ccccc4[nH]3)CC2)nc1 | cell-free assay, competition with immobilised ligand | 1 µM | remaining binding | 100% |
| CC(C)(O)[C@H]1CC[C@H](Nc2ccc3ncc(-c4cccc(C(F)(F)F)c4)n3n2)CC1 | enzyme activity, inhibitor | 1 µM | remaining activity | 84.3% |
| CC(C)(C)c1nc2c(s1)c1nc(N)ncc1c1ccc(NS(=O)(=O)c3c(F)cccc3F)c(F)c12 | enzyme activity, inhibitor, radiometric | 1 µM | remaining activity | 95% |
| Cc1nc(Cc2cccc(C(F)(F)F)c2)sc1-c1ccc(C(N)=O)nc1 | cell-free assay, competition with immobilised ligand | 1 µM | remaining binding | 100% |
